The test concerns Abhydrolase domain-containing protein 11 (ABHD11), Mus musculus. Briefly: recombinant ABHD11 inhibition, late-stage follow-up, selectivity assay for DAGLb inhibitor project, biochemical, competitive gel ABPP, mouse, set 1 (AID 602301). To be noted: Recombinant ABHD11 in HEK293T proteome, gel ABPP FP-Rh; at 10 µM; stronger effect = higher value. In a few lines: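 System: recombinant mouse ABHD11 spiked into HEK293T membrane proteome overexpressing mouse DAGLb; Quantity: 0.050 µM ABHD11 in 0.3 mg/mL proteome; Times: 30 min compound plus 30 min probe, 37 °C; Technique: SDS-PAGE in-gel fluorescence, band IOD; Measure: percent inhibition of ABHD11 band, background-corrected, relative to DMSO control.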

Structures are written as SMILES. Calls of active or inactive are those of the source.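 How the source made its calls: active means inhibition of at least 50%; inactive means inhibition below 50%.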

A word on the inhibition: it is the percentage by which the read-out fell short of the control. In the case of `O=C(N1CCCCC1Cc1ccccc1)n1cc(-c2ccc(-c3ccccc3)cc2)nn1` (stereo not given), the inhibition was 0% (inactive).

Turning to `O=C(N1CCCCC1Cc1ccccc1)n1cc(-c2ccc(-c3ccccc3Cl)cc2)nn1` (stereo not given), the inhibition was 50%.

Regarding `O=C(N1CCCCC1Cc1ccccc1)n1cc(-c2ccc(Br)cc2)nn1` (stereo not given), the inhibition was 90%.

Turning to `CC(C)CN(CCc1ccccc1)C(=O)n1cc(-c2ccc(OC(F)(F)F)cc2)nn1`, the inhibition was 10% (inactive).

As to `O=C(N1CCCCC1Cc1ccccc1)n1cc(-c2cc(F)cc(F)c2)nn1` (stereo not given), the inhibition is 95%.

For `O=C(N1CCCCC1Cc1ccccc1)n1cc(-c2cccc(-c3ccccc3)c2)nn1` (stereo not given), the inhibition is 80%.

For the compound `CC(C)(C)OC(=O)NCCCCCN(CCc1ccccc1)C(=O)n1cc(-c2ccc(OC(F)(F)F)cc2)nn1`, the inhibition was 0% (inactive).

For `O=C(N1CCCCC1Cc1ccccc1)n1ncc(-c2ccc(OC(F)(F)F)cc2)n1` (stereo not given), the inhibition is 10% (inactive).

As for `O=C(N1CCCCC1Cc1ccccc1)n1cc(-c2ccc(-c3ccccc3C(F)(F)F)cc2)nn1` (stereo not given), the inhibition is 10% (inactive).

Take `O=C(N1CCCCC1Cc1ccccc1)n1cc(-c2ccc(-c3cccc(C(F)(F)F)c3)cc2)nn1` (stereo not given): the inhibition is 10% (inactive).

Turning to `Cc1ccccc1-c1ccc(-c2cn(C(=O)N3CCCCC3Cc3ccccc3)nn2)cc1` (stereo not given), the inhibition was 60%.

With `O=C(N(CCc1ccccc1)Cc1ccco1)n1cc(-c2ccc(OC(F)(F)F)cc2)nn1`, the inhibition is 15% (inactive).

In the case of `O=C(N1CCCCC1Cc1ccccc1)n1cc(-c2ccc(-c3ccc(C(F)(F)F)cc3)cc2)nn1` (stereo not given), the inhibition was 30% (inactive).

Turning to `O=C(N1CCCCC1Cc1ccccc1)n1cc(-c2ccc(-c3ccoc3)cc2)nn1` (stereo not given), the inhibition was 30% (inactive).

On to `O=C(c1ccc(-c2cn(C(=O)N3CCCCC3Cc3ccccc3)nn2)cc1)N1CCCCC1` (stereo not given), for which the inhibition was 10% (inactive).

For the compound `O=C(N1CCCCC1Cc1ccccc1)n1cc(-c2ccc(OC(F)(F)F)cc2)nn1` (stereo not given), the inhibition is 50%.

Take `O=C(N1CCCCC1Cc1ccccc1)n1ncc(C(O)(c2ccccc2)c2ccccc2)n1` (stereo not given): the inhibition is 95%.

For `O=C(N1CCCCC1Cc1ccccc1)n1cc(-c2ccc(-c3ccc(OC(F)(F)F)cc3)cc2)nn1` (stereo not given), the inhibition is 20% (inactive).

For the compound `O=C(c1ccc(-c2ccc(-c3cn(C(=O)N4CCCCC4Cc4ccccc4)nn3)cc2)cc1)N1CCCCC1` (stereo not given), the inhibition was 20% (inactive).

As to `O=C(N1CCCCC1Cc1ccccc1)n1cc(-c2ccc(-c3ccccc3CO)cc2)nn1` (stereo not given), the inhibition is 20% (inactive).

With `O=C(N1CCCCC1Cc1ccccc1)n1cc(-c2ccc(-c3cccc(CO)c3)cc2)nn1` (stereo not given), the inhibition is 20% (inactive).

In the case of `O=C(N1CCCCC1Cc1ccccc1)n1cc(-c2ccc(-c3ccccc3OC(F)(F)F)cc2)nn1` (stereo not given), the inhibition is 20% (inactive).

As for `O=C(N1CCCCC1Cc1ccccc1)n1cc(-c2ccccc2-c2ccccc2)nn1` (stereo not given), the inhibition was 95%.

`COc1ccccc1-c1ccc(-c2cn(C(=O)N3CCCCC3Cc3ccccc3)nn2)cc1` (stereo not given): the inhibition was 10% (inactive).

As to `O=C(N1CCCCC1Cc1ccccc1)n1cc(-c2ccc(-c3ccc4c(c3)OCO4)cc2)nn1` (stereo not given), the inhibition was 10% (inactive).

(Values after PubChem BioAssay AID602301 (The Scripps Research Institute Molecular Screening Center, 2012).)
